Results pooled from the literature.
Lines come from different studies, so protocols differ.
JAK3 JH1: Tyrosine-protein kinase JAK3, JH1 (JAK3, Homo sapiens, UniProt P52333)
JAK3: Tyrosine-protein kinase JAK3 (JAK3, Homo sapiens, UniProt P52333)

Cn1cncc1[C@@](O)(COc1ccc(C#N)cc1-c1ccc(OC(F)(F)F)cc1)c1ccc(C#N)cc1
remaining binding (JAK3 JH1; cell-free assay; competition with immobilised ligand; 1 µM): 100%

Cc1nn(C)cc1-c1nc2c(N3CCN(Cc4ccc(Cl)cc4)CC3)c(Cl)cnc2[nH]1
remaining binding (JAK3 JH1; binding; competition with immobilised ligand; 1 µM): 0.85%

COc1ncccc1-c1cnn2ccc(N3CCN(C(=O)OC(C)C)CC3)nc12
remaining binding (JAK3; binding; competition with immobilised ligand; 1 µM): 71%

C#Cc1n[nH]c2c(-c3cn([C@@H](C)c4ccccc4)c(=O)[nH]c3=O)cc(F)cc12
inhibition (JAK3; enzyme activity; inhibitor; 0.1 µM): -12.1%

Cn1cc(-c2cccc(N3CCc4c(sc5c4CC(C)(C)C5)C3=O)c2CO)cc(Nc2ccncn2)c1=O
inhibition (JAK3; enzyme activity; inhibitor; 1 µM): -4%

CC(C)(C)c1cc(C=C(C#N)C#N)cc(Br)c1O
remaining activity (JAK3; enzyme activity; inhibitor; 0.5 µM): 110%

Cn1cc(-c2cc(F)cc(N3CCn4c(cc5c4CCCC5)C3=O)c2CO)cc(Nc2ccc(N3CCN(C4COC4)CC3)cn2)c1=O
inhibition (JAK3; enzyme activity; inhibitor; 0.1 µM): 2%

C#Cc1n[nH]c2c(-c3cn(C(C)c4ccccn4)c(=O)[nH]c3=O)cc(F)cc12 (stereo not shown)
inhibition (JAK3; enzyme activity; inhibitor; 1 µM): -4.9%

O=c1[nH]c2ccccc2n1C1CCN(Cc2ccc(-c3[nH]c4cc5ncnc5cc4nc3-c3ccccc3)cc2)CC1
remaining signal (JAK3; cell-free assay; 0.5 µM): 100%

Nc1ncc(-c2nc(N3CCOCC3)nc(N3CCOCC3)n2)c(C(F)F)n1
remaining binding (JAK3 JH1; binding; competition with immobilised ligand; 10 µM): 46%
